Consider four compounds from PMC8154199 (JACS Au, 2021).

In one data set the test system is P. falciparum strain Dd2. In words: Growth inhibition assay with highly synchronized P. falciparum, SYBR green. It is filed as cell-based. As to conditions: Plasmodium falciparum, DD2, 72 h, read-out: IC50 P. falciparum Dd2.
A short description of data set [1]: Probe solubility in aqueous ACN by absorbance kinetics. Type of data set: physicochemical. Particulars: aqueous ACN solutions (Figure S16). In outline: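 Solubility was assessed in 2% ACN by spectrophotometric absorbance kinetics over decreasing test compound concentrations, starting at 20 μM.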
The test system of another data set is human fibroblasts hMRC-5. In words: Toxicity against human fibroblasts hMRC-5. Type of data set: cell-based. As to conditions: Fibroblast, read-out: IC50 hMRC-5.
A short description of data set [2]: CID-ESI-MS stability of heme-drug complexes. It is filed as binding. As to conditions: 4-heme m/z 960.2; AQ-heme m/z 971.3; CQ-heme m/z 935.4. In outline:
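Hematin was made fresh from hemin in 50% ammonia. Test compound stock was in ACN or water. Hematin and compound were mixed equimolar at 100 μM in CH3CN/H2O (50:50), then diluted to 50 μM in ACN/H2O/HCOOH (50:50:1). Samples were infused at 5 μL·min–1 into an orthogonal ESI-TOF. CID used capillary exit (cone) voltage 120–400 V in 20 V steps, and adduct stability responses were plotted against voltage.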

Molecules are shown by their SMILES.

Usually IC50 stands for the point on the concentration scale where inhibition reaches its midpoint. With `CN(C)c1ccc2nc3ccc(=[N+](C)C)cc-3sc2c1` [methylene blue, reference compound], the IC50 in the data set with P. falciparum strain Dd2 was determined as 7 nM.
`C#Cc1ccc(C(=O)C2=C(C)C(=O)c3ccccc3C2=O)cc1` [probe 7]: the IC50 in the data set with P. falciparum strain Dd2 came to 1810 ± 302 nM; in the data set on human fibroblasts hMRC-5, 20.5 µM. In addition, the “solubility sequence, from the less to the most soluble” value in data set [1] was “probe 10 < probe 8 ≈ probe 7 < probe 9”.
Turning to `CCN(CC)CCCC(C)Nc1ccnc2cc(Cl)ccc12` (centres unmarked) [chloroquine, reference compound], the “residual complex at high fragmentor voltage (ion abundance)” value in data set [2] is “did not show a residual covalent adduct”. Also, the IC50 with P. falciparum strain Dd2 is 189 nM.
Turning to `C#Cc1ccc(CC2=C(C)C(=O)c3ccccc3C2=O)cc1` [probe 11, 2-(4-ethynylbenzyl)-3-methylnaphthalene-1,4-dione], the IC50 with P. falciparum strain Dd2 was 49 ± 15 nM; in the data set with human fibroblasts hMRC-5, over 64 µM.
